Experimental findings from ChEMBL document CHEMBL3091329, “Discovery of tetrahydroisoquinoline-based CXCR4 antagonists” (ACS Med Chem Lett, 2013) are described below.

Data set [1] deals with T1, C-X-C chemokine receptor type 4 (Homo sapiens, UniProt P61073). Put plainly: Ratio of IC50 for CXCR4 in human MAGI-CCR5 cells assessed as inhibition of HIV-1 3B entry to IC50 for CXCR4 in human Chem-1 cells assessed as inhibition of SDF-1alpha-mediated calcium flux. The format is functional, cell-based. The procedure, abridged:
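Two IC50s taken as a ratio. The first is from blockade of HIV-1 IIIB attachment in CCR5/CXCR4-expressing HeLaCD4-LTR-β-gal (MAGI) cells, with cytotoxicity (TC50) assessed alongside. The second is from inhibition of CXCL12-induced Ca2+ flux/release in Chem-1 cells. Each assay was run in duplicate.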

For data set [2], the target named is T1, C-X-C chemokine receptor type 4. Put plainly: Antagonist activity at CXCR4 in human Chem-1 cells assessed as inhibition of SDF-1alpha-mediated calcium flux preincubated for 10 mins by FLIPR assay. The data set is classed as functional, cell-based.
Data set [3] in a line: Cytotoxicity against human MAGI-CCR5 cells assessed as cell viability after 2 to 6 days by MTS assay.

T1 sequence (P61073 whole entry): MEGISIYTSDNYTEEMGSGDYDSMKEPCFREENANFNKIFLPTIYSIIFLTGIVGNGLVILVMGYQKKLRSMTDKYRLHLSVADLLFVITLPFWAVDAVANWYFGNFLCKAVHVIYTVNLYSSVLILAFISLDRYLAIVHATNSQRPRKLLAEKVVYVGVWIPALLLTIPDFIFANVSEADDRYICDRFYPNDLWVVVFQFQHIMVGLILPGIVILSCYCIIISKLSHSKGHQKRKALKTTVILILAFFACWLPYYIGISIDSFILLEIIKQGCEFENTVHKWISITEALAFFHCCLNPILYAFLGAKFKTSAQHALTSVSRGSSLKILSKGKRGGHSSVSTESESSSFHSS

For the compound `CC(C)NCCCCN(C[C@H]1Cc2ccccc2CN1)[C@H]1CCCc2cccnc21`, the Ratio IC50 in data set [1] was found to be 2. In addition, the IC50 in data set [2] amounted to 0.007 µM. Besides, the CC50 in data set [3] (MAGI-CCR5 cells) is above 10 µM. For `NCCCCN(C[C@H]1Cc2ccccc2CN1Cc1ccncc1)[C@H]1CCCc2cccnc21`, the IC50 in data set [2] was 0.66 µM. For the same compound, in data set [3] (MAGI-CCR5 cells), the CC50 is above 10 µM. For `CN(C)C(=O)NCCCCN(C[C@H]1Cc2ccccc2CN1)[C@H]1CCCc2cccnc21`, the IC50 in data set [2] is 0.18 µM. For the same compound, the CC50 in data set [3] (magi-ccr5) was above 10 µM.

Consider `NC(=O)NCCCCN(C[C@H]1Cc2ccccc2CN1)[C@H]1CCCc2cccnc21`, for which the IC50 in data set [2] was 0.003 µM. Besides, the CC50 in data set [3] (magi-ccr5) was above 10 µM. As to `CC(C)N1Cc2ccccc2C[C@@H]1CN(CCCCN)[C@H]1CCCc2cccnc21`, in data set [2], the IC50 was 0.14 µM. For the same compound, in data set [3] (MAGI-CCR5 cells), the CC50 is above 10 µM. In the case of `CN1Cc2ccccc2C[C@@H]1CN(CCCCN)[C@H]1CCCc2cccnc21`, the IC50 in data set [2] stood at 0.039 µM. Further, the CC50 in data set [3] (magi-ccr5) is above 10 µM.

As for `NCCCCN(C[C@H]1CCc2ccccc2N1)[C@H]1CCCc2cccnc21`, the CC50 in data set [3] (magi-ccr5) was above 30 µM.

Turning to `NCCCCN(C[C@H]1Cc2ccccc2CN1CC(=O)N1CCOCC1)[C@H]1CCCc2cccnc21`, in data set [2], the IC50 was found to be 0.57 µM. Moreover, the CC50 in data set [3] (magi-ccr5) was above 10 µM. For the compound `NCCCCN(C[C@@H]1CCc2ccccc2N1)[C@H]1CCCc2cccnc21`, the CC50 in data set [3] (magi-ccr5) is above 30 µM. Same read-out and setting: for `NCCCCN(C[C@H]1NCCc2ccccc21)[C@H]1CCCc2cccnc21` the value was above 30 µM.

On to `CN(C)CCCCN(C[C@H]1Cc2ccccc2CN1)[C@H]1CCCc2cccnc21`, for which the Ratio IC50 in data set [1] amounted to 2. The IC50 in data set [2] amounted to 0.008 µM. The CC50 in data set [3] (MAGI-CCR5 cells) was above 10 µM. Consider `NCCCCN(C[C@H]1Cc2ccccc2CN1Cc1ccccn1)[C@H]1CCCc2cccnc21`, for which, in data set [2], the IC50 amounted to 0.056 µM. For the same compound, the CC50 in data set [3] (MAGI-CCR5 cells) was above 10 µM.

Consider `NCCCCN(C[C@H]1Cc2ccccc2CN1Cc1cocn1)[C@H]1CCCc2cccnc21`, for which the IC50 in data set [2] amounted to 0.49 µM. Besides, the CC50 in data set [3] (magi-ccr5) is above 10 µM. As for `NCCCCN(C[C@@H]1Cc2ccccc2CN1)[C@H]1CCCc2cccnc21`, the CC50 in data set [3] (MAGI-CCR5 cells) is above 10 µM. In the case of `CC(=O)NCCCCN(C[C@H]1Cc2ccccc2CN1)[C@H]1CCCc2cccnc21`, in data set [2], the IC50 amounted to 0.004 µM. For the same compound, the CC50 in data set [3] (magi-ccr5) was above 10 µM. `NCCCCN(C[C@H]1Cc2ccccc2CN1Cc1cccnc1)[C@H]1CCCc2cccnc21`: the IC50 in data set [2] is 0.35 µM. The CC50 in data set [3] (MAGI-CCR5 cells) is above 10 µM. For the compound `NCCCCN(C[C@@H]1NCCc2ccccc21)[C@H]1CCCc2cccnc21`, the cytotoxic concentration (CC50) in data set [3] (magi-ccr5) was above 30 µM.
